What was measured:
Mus musculus [1] = species on record: Mus musculus; assay: Distribution of compound in mice liver was measured after 2 hr; assay type: ADME, organism-based; details: in vivo
In short: (§1)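 Female BDF/1 mice dosed by tail-vein injection at 25 mg/kg in 5% Tween 80 containing 5% ethanol; killed 1, 2, 3, 6 and 24 h later. Liver homogenized in 50% methanol and pyridinium salt quantified by C-18 reverse-phase HPLC (linear gradient 50–70% acetonitrile). Three mice per time point; values in µg/g wet tissue.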

Mus musculus [2] = species on record: Mus musculus; assay: Distribution of compound in mice liver was measured after 6 hr; assay type: ADME, organism-based; details: in vivo; in short: as §1
Mus musculus [3] = species on record: Mus musculus; assay: Distribution of compound in mice brain was measured after 3 hr; details: in vivo
Mus musculus [4] = species on record: Mus musculus; assay: Distribution of compound in mice brain was measured after 6 hr; details: in vivo
Mus musculus [5] = species on record: Mus musculus; assay: Distribution of compound in mice brain was measured after 2 hr; details: in vivo
Mus musculus [6] = species on record: Mus musculus; assay: Distribution of compound in mice liver was measured after 3 hr; assay type: ADME, organism-based; details: in vivo; in short: as §1
Mus musculus [7] = species on record: Mus musculus; assay: Distribution of compound in mice liver was measured after 24 hr; b=Undetected; assay type: ADME, organism-based; details: in vivo; in short: as §1
Mus musculus [8] = species on record: Mus musculus; assay: Distribution of compound in mice brain was measured after 1 hr; details: in vivo
Mus musculus [9] = species on record: Mus musculus; assay: Distribution of compound in mice liver was measured after 1 hr; assay type: ADME, organism-based; details: in vivo; in short: as §1
Mus musculus [10] = species on record: Mus musculus; assay: Distribution of compound in mice brain was measured after 24 hr r; details: in vivo
[11] = Half-life of compound in presence of mouse brain homogenate; assay type: ADME
In short: (§2)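 Dihydropyridine ester at 5 × 10^-5 M kept at 37 °C in a UV cuvette. Media were human plasma diluted 1:1 with 50 mM phosphate buffer pH 7.4, mouse liver homogenate (20 mg/mL) or mouse brain homogenate (40 mg/mL) in the same buffer. Loss of the 360 nm dihydronicotinate absorbance was followed. Rate constant came from the slope of log disappearance.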

[12] = In vitro oxidation of compound to its pyridinium salt (3) in presence of hydrogen peroxide; assay type: ADME
[13] = Half-life of compound in presence of human plasma; assay type: ADME; in short: as §2
Mus musculus [14] = species on record: Mus musculus; assay: In vitro oxidation of compound to its pyridinium salt (3) in presence of mouse brain homogenate; assay type: ADME; in short: as §2
Homo sapiens = species on record: Homo sapiens; assay: In vitro oxidation of compound to its pyridinium salt (3) in presence of human plasma; assay type: ADME; in short: as §2
[15] = Half-life of compound in presence of mouse liver homogenate; assay type: ADME; in short: as §2
Mus musculus [16] = species on record: Mus musculus; assay: In vitro oxidation of compound to its pyridinium salt (3) in presence of mouse liver homogenate; assay type: ADME; in short: as §2
[17] = Half-life of compound in presence of hydrogen peroxide; assay type: ADME

Row | SMILES | Concentration (Mus musculus [1]) | Concentration (Mus musculus [2]) | Concentration (Mus musculus [3]) | Concentration (Mus musculus [4]) | Concentration (Mus musculus [5]) | Concentration (Mus musculus [6]) | Concentration (Mus musculus [7]) | Concentration (Mus musculus [8]) | Concentration (Mus musculus [9]) | Concentration (Mus musculus [10]) | half-life [11] | K [12] | half-life [13] | K (Mus musculus [14]) | K (Homo sapiens) | half-life [15] | K (Mus musculus [16]) | half-life [17]
1 | Cc1cn(C2C=CC(COC(=O)c3ccc[n+](C)c3)O2)c(=O)[nH]c1=O.[I-] (stereo not drawn) | 2.5 ug (g of wet tissue)-1 | 1.3 ug (g of wet tissue)-1 | 5.3 ug (g of wet tissue)-1 | 5.1 ug (g of wet tissue)-1 | 4.9 ug (g of wet tissue)-1 | 2 ug (g of wet tissue)-1 | Undetected | 4.7 ug (g of wet tissue)-1 | 3.3 ug (g of wet tissue)-1 | 3 ug (g of wet tissue)-1 |  |  |  |  |  |  |  | 
2 | Cc1cn(C2C=CC(COC(=O)C3=CN(C)C=CC3)O2)c(=O)[nH]c1=O (stereo not drawn) |  |  |  |  |  |  |  |  |  |  | 2.17 h | 0.00055 s⁻¹ | 5.42 h | 0.0000885 s⁻¹ | 0.0000354 s⁻¹ | 2.08 h | 0.000092 s⁻¹ | 0.35 h
3 | Cc1cn([C@H]2C=C[C@@H](CO)O2)c(=O)[nH]c1=O [STAVUDINE] |  |  | 2.6 ug (g of wet tissue)-1 | 2.3 ug (g of wet tissue)-1 | 2.5 ug (g of wet tissue)-1 |  |  | 2.7 ug (g of wet tissue)-1 |  | 1.2 ug (g of wet tissue)-1 |  |  |  |  |  |  |  | 
4 | C[n+]1cccc(C(=O)[O-])c1 [TRIGONELLINE] |  |  | 2.4 ug (g of wet tissue)-1 | 1.9 ug (g of wet tissue)-1 | 2.1 ug (g of wet tissue)-1 |  |  | 2.2 ug (g of wet tissue)-1 |  | 0.9 ug (g of wet tissue)-1 |  |  |  |  |  |  |  | 

Reference: ChEMBL document CHEMBL1124421, “A dihydropyridine carrier system for sustained delivery of 2',3'-dideoxynucleosides to the brain” (J Med Chem, 1989)
